We go through two compounds from ChEMBL document CHEMBL4257478, “Design, synthesis and evaluation of (R)-3-(7-(methyl(7H-pyrrolo[2,3-d]pyrimidin-4-yl)amino)-5-azaspiro[2.4]heptan-5-yl)-3-oxopropanenitrile as a JAK1-selective inhibitor” (Medchemcomm, 2018).

Data set [1] has as its target Voltage-gated inwardly rectifying potassium channel KCNH2 (Homo sapiens, UniProt Q12809). Put plainly: Inhibition of human ERG expressed in HEK293 cells after 5 mins by automated planar patch clamp method. The format is cell-based.
Data set [2] deals with T1, Tyrosine-protein kinase JAK2 (Homo sapiens, UniProt O60674). Put plainly: Inhibition of human JAK2 at 10 uM using KTFCGTPEYLAPEVRREPRILSEEEQEMFRDFDYIADWC as substrate after 40 mins in presence of [gamma-33P-ATP] by scintillation counting method relative to control.
Data set [3] in a line: Cmax in Sprague-Dawley rat at 10 mg/kg, po after 0.25 to 24 hrs by LC-MS/MS method. As to conditions: in vivo. On the set-up: dose 10 mg/kg, route oral. The format is ADME, organism-based. In outline:
(§1)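 Male Sprague Dawley rats, 7-8 weeks old, n=4 per group. IV dose 5 mg/kg free base in 10% ethanol/90% PEG400; oral dose 10 mg/kg as corn oil suspension after 16 h fast. Blood taken 0.08-24 h (IV) or 0.25-24 h (PO). Plasma diluted in acetonitrile with internal standard, analysed by LC-MS/MS, parameters by non-compartmental analysis.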

The nature of data set [4]: Tmax in Sprague-Dawley rat at 10 mg/kg, po after 0.25 to 24 hrs by LC-MS/MS method. The format is ADME, organism-based. As to conditions: in vivo. In outline:
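Male Sprague Dawley rats, 7–8 weeks old, n=4, fasted 16 h. Free base given at 10 mg/kg po as a corn oil suspension (5 mL/kg); a 5 mg/kg iv arm used 10% ethanol/90% PEG400. Plasma sampled 0.25–24 h, acetonitrile-precipitated with internal standard, and measured by LC-MS/MS. Parameters derived by non-compartmental analysis.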

The nature of data set [5]: Half life in Sprague-Dawley rat at 10 mg/kg, po after 0.25 to 24 hrs by LC-MS/MS method. The format is ADME, organism-based. As to conditions: in vivo. In outline: as §1
The test system of data set [6] is Rattus norvegicus. Put plainly: AUC (0 to infinity) in Sprague-Dawley rat at 10 mg/kg, po after 0.25 to 24 hrs by LC-MS/MS method. It counts as ADME, organism-based. On the set-up: dose 10 mg/kg, route oral, time infinity. As to conditions: in vivo. In outline: as §1
In data set [7] the test system is Rattus norvegicus. Kind of data set: AUC (0 to t) in Sprague-Dawley rat at 10 mg/kg, po after 0.25 to 24 hrs by LC-MS/MS method. It counts as ADME, organism-based. Set-up: time lower 0.25 hr, dose 10 mg/kg, time upper 24 hr, route oral. As to conditions: in vivo. In outline: as §1
Data set [8] is described as follows: MRT in Sprague-Dawley rat at 10 mg/kg, po after 0.25 to 24 hrs by LC-MS/MS method. It counts as ADME, organism-based. To be noted: in vivo. In outline:
as §1

A short description of data set [9]: Half life in Sprague-Dawley rat at 5 mg/kg, iv after 0.08 to 24 hrs by LC-MS/MS method. The format is ADME, organism-based. As to conditions: in vivo. In outline: as §1
Data set [10] concerns Rattus norvegicus. Kind of data set: AUC (0 to infinity) in Sprague-Dawley rat at 5 mg/kg, iv after 0.08 to 24 hrs by LC-MS/MS method. As to conditions: in vivo. Set-up: dose 5 mg/kg, time infinity, route intravenous. The format is ADME, organism-based. In outline:
as §1

A short description of data set [11]: MRT in Sprague-Dawley rat at 5 mg/kg, iv after 0.08 to 24 hrs by LC-MS/MS method. The format is ADME, organism-based. As to conditions: in vivo. In outline:
as §1

Data set [12] concerns Rattus norvegicus. Kind of data set: Antiarthritic activity in adjuvant-induced SPF LEW/SsNSlc rat arthritis model assessed as paw thickness at 5 mg/kg, po qd measured on 14 days. It counts as functional. In outline: (§2)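 Lewis rats were 10 weeks old after 2 weeks acclimation. Immunized s.c. at the tail base with 0.1 mL complete Freund's adjuvant containing 10 mg/mL heat-killed mycobacterium. From day 12 post-immunization (day 1), n=10 per group, oral dosing once daily for 14 days, vehicle corn oil. Clinical score and hind paw measured twice weekly.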

The subject of data set [13] is Rattus norvegicus. Put plainly: Antiarthritic activity in adjuvant-induced SPF LEW/SsNSlc rat arthritis model assessed as paw thickness at 10 mg/kg, po qd measured on day 14. It counts as functional. In outline:
as §2

Data set [14] relates to Rattus norvegicus. Kind of data set: Antiarthritic activity in adjuvant-induced SPF LEW/SsNSlc rat arthritis model assessed as paw thickness at 20 mg/kg, po qd measured on day 14. The format is functional. In outline:
as §2

Data set [15] deals with Tyrosine-protein kinase JAK1 (Homo sapiens, UniProt P23458). Put plainly: Inhibition of human JAK1 using GEEPLYWSFPAKKK as substrate after 40 mins in presence of [gamma-33P-ATP] by scintillation counting method.
Data set [16] deals with T1, Tyrosine-protein kinase JAK2. Put plainly: Inhibition of human JAK2 using KTFCGTPEYLAPEVRREPRILSEEEQEMFRDFDYIADWC as substrate after 40 mins in presence of [gamma-33P-ATP] by scintillation counting method.

T1 sequence (O60674 whole entry): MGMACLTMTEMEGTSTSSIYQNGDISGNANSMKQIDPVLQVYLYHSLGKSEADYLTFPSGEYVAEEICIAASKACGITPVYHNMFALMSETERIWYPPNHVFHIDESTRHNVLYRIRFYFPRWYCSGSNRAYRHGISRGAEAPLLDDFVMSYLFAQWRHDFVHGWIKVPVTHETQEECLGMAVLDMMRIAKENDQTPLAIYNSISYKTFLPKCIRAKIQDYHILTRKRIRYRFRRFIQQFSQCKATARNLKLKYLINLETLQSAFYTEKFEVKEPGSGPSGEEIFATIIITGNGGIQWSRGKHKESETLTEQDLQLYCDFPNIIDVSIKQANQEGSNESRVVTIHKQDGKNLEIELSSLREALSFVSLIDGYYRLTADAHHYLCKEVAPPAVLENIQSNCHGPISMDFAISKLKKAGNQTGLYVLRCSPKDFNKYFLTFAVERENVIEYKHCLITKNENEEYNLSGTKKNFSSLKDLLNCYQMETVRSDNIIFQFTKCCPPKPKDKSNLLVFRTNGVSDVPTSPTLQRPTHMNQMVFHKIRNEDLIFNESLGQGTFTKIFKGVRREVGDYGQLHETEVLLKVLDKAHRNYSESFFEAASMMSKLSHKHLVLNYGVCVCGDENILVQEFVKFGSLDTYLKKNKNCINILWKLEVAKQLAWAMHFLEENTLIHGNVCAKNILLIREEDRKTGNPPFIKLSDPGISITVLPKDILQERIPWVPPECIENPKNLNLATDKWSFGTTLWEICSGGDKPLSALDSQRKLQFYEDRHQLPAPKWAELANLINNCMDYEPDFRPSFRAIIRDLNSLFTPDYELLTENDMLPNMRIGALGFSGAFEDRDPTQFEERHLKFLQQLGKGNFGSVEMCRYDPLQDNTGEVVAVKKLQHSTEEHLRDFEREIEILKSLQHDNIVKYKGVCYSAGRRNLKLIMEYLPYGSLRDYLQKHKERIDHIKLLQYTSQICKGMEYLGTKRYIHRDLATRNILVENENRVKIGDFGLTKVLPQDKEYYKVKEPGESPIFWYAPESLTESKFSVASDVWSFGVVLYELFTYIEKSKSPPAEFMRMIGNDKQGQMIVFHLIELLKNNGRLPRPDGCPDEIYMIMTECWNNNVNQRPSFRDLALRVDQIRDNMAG
Sequence of Tyrosine-protein kinase JAK1 (P23458 whole entry): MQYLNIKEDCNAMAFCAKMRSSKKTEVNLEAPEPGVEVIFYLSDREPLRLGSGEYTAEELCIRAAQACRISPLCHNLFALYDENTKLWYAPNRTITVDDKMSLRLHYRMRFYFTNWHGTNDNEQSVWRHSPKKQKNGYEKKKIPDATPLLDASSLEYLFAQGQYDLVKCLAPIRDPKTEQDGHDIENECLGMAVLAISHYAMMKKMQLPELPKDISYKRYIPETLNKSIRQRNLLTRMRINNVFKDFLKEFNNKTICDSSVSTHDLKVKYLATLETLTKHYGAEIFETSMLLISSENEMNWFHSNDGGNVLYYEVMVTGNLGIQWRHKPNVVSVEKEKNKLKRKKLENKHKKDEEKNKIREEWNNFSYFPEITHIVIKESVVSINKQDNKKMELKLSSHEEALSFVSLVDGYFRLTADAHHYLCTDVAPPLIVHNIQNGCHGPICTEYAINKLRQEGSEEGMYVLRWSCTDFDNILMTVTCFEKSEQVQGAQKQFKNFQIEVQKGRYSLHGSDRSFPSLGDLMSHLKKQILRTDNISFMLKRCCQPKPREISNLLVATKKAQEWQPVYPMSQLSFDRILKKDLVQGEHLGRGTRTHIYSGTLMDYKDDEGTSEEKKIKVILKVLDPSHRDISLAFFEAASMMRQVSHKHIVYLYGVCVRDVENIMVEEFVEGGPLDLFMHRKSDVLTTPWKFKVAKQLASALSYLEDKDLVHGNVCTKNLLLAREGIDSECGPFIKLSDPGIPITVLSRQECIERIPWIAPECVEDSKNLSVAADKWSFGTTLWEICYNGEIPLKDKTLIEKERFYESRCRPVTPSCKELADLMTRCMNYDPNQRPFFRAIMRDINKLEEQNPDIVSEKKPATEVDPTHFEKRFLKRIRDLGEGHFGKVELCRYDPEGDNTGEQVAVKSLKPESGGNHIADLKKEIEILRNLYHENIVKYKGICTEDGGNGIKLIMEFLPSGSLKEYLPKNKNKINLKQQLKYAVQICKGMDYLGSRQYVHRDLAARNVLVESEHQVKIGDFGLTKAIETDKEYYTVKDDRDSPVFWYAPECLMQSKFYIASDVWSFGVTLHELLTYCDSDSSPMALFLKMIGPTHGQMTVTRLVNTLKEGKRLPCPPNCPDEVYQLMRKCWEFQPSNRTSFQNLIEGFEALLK
Sequence of Voltage-gated inwardly rectifying potassium channel KCNH2 (Q12809 whole entry): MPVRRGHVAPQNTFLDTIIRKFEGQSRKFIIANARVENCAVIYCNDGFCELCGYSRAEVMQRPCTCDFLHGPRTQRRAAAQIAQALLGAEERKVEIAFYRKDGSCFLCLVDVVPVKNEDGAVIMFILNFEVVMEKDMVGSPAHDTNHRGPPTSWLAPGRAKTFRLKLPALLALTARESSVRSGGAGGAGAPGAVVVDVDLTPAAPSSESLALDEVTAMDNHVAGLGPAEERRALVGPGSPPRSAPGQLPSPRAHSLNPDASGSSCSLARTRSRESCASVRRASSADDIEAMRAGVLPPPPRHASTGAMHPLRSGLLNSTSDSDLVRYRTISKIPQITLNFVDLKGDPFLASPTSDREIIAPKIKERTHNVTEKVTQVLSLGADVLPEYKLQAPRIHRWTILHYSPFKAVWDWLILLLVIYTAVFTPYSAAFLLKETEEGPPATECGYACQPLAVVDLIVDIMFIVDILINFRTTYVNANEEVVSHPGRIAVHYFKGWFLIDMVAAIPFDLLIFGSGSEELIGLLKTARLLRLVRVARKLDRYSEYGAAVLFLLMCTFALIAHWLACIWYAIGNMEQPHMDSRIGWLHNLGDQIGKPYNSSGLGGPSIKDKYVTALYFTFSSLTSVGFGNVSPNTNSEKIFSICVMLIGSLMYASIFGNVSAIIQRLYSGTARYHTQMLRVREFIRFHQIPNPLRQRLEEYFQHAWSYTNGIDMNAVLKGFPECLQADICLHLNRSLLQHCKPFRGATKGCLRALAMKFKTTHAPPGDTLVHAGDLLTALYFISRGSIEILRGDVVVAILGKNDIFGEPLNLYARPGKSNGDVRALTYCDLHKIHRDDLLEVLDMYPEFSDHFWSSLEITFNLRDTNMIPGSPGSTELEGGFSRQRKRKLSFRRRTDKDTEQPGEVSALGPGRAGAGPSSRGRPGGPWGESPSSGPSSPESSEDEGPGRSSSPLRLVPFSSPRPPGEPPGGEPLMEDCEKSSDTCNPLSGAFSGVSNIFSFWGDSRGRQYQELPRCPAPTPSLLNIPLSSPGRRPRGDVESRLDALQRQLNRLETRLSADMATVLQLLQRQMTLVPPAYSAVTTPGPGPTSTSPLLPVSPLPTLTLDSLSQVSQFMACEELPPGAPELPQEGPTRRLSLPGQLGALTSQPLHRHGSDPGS

Usually IC50 stands for the midpoint of a concentration-inhibition curve. As a reminder, the inhibition is the percentage by which the read-out fell short of the control. Usually Cmax stands for the highest concentration seen after dosing. The term Tmax denotes the time from dosing to the highest level. As usually defined, the half-life is the time needed for the level to fall by half in the phase considered. A lower half-life goes with fast loss. What is called AUC is the area under the concentration-time curve, a measure of exposure. A low value points to low exposure. As usually defined, the MRT is a mean duration of stay, worked out from the concentration-time curve. In the case of `CN(c1ncnc2[nH]ccc12)[C@H]1CN(C(=O)CC#N)CC12CC2`, the IC50 in data set [1] worked out at 120000 nM. In addition, in data set [2], the inhibition at 10 µM amounted to 90%. The same compound showed a Cmax in [3] of 1000 ng/mL. In [4], the Tmax was 0.3 h. Also, the half-life was 2.1 h in data set [5] and 1.2 h in [9]. The AUC is 2100 ng·h/mL in the data set with Rattus norvegicus [6] and 920 ng·h/mL with Rattus norvegicus [10]. Besides, in the data set with Rattus norvegicus [7], the AUCt is 1900 ng·h/mL. The results for the MRT in data set [8] and in [11] were 3.1 h and 1.1 h, respectively. For the same compound, the Activity in the data set on Rattus norvegicus [12] is 10.33 mm; in the data set on Rattus norvegicus [13], 10.21 mm; in the data set with Rattus norvegicus [14], 10.2 mm.

In the case of `CCS(=O)(=O)N1C[C@H](N(C)c2ncnc3[nH]ccc23)C2(CC2)C1`, the figures for the IC50 in data set [15] and in data set [16] were 7.2 nM and 180 nM, respectively.
